# From ChEMBL document CHEMBL3580600, “Design, Synthesis, and Evaluation of 4- and 5-Substituted o-(Octanesulfonamido)benzoic Acids as Inhibitors of Glycerol-3-Phosphate Acyltransferase” (Medchemcomm, 2014)
# Molecular target: T1, Glycerol-3-phosphate acyltransferase 1, mitochondrial (Mus musculus, UniProt Q61586)
# T1 sequence (Q61586 whole entry): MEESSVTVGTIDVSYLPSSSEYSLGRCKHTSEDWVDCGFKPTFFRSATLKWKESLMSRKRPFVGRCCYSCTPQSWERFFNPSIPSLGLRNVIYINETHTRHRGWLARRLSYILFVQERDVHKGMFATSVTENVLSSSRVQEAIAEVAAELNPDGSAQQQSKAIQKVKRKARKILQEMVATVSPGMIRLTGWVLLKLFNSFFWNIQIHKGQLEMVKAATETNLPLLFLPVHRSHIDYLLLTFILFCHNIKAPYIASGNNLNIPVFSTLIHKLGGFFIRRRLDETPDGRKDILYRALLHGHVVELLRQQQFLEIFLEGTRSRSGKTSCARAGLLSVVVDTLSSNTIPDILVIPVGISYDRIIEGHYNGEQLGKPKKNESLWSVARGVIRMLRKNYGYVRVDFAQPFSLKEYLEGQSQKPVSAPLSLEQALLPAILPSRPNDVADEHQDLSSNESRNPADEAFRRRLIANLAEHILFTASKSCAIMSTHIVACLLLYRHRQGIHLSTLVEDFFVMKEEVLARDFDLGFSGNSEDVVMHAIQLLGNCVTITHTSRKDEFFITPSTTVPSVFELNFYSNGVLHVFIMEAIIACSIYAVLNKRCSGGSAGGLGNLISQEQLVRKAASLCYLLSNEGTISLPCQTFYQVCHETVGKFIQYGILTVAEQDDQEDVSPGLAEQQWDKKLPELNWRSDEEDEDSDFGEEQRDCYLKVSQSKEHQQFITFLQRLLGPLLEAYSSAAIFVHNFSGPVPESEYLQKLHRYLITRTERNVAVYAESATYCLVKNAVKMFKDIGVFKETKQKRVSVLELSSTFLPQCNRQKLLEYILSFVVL
# Experiment: Inhibition of GPAT in BALB/c mouse mitochondria using 14C-labeled glycerol-3-phosphate and palmitoyl-CoA incubated for 10 mins by scintillation counting method
# Method in brief: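 Mitochondria isolated from freshly harvested BALB/c mouse liver by differential centrifugation (1000 × g, then 3500 × g, twice) and resuspended in HEPES pH 7.4 storage buffer. Reaction in 75 mM Tris/HCl pH 7.4, 4 mM MgCl₂, 2 mg/mL BSA, 14C-glycerol-3-phosphate (7.6 mCi/mmol), 50 μM palmitoyl-CoA. Inhibitor 0–40 μg/mL in DMSO. Triplicates. IC50 taken relative to DMSO vehicle control activity.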
row,Structure (SMILES),IC50 [µM]
1,CCCCCCCCS(=O)(=O)Nc1cc(-c2ccccc2Cl)ccc1C(=O)O,26.9
2,CCCCCCCCS(=O)(=O)Nc1cc(-c2cccc(Cl)c2)ccc1C(=O)O,13.8
3,CCCCCCCCS(=O)(=O)Nc1cc(-c2ccc(Cl)cc2)ccc1C(=O)O,18.1
4,CCCCCCCCS(=O)(=O)Nc1cc(-c2ccc(CCCC)cc2)ccc1C(=O)O,15.7
5,CCCCCCCCS(=O)(=O)Nc1cc(-c2ccccc2-c2ccccc2)ccc1C(=O)O,17.1
6,CCCCCCCCS(=O)(=O)Nc1cc(-c2ccc(-c3ccccc3)cc2)ccc1C(=O)O,13.5
7,CCCCCCCCS(=O)(=O)Nc1cc(-c2ccccc2OC)ccc1C(=O)O,16.1
8,CCCCCCCCS(=O)(=O)Nc1cc(-c2ccc(OC)cc2)ccc1C(=O)O,13.3
9,CCCCCCCCS(=O)(=O)Nc1cc(-c2ccccc2F)ccc1C(=O)O,47.2
10,CCCCCCCCS(=O)(=O)Nc1cc(-c2cccc(F)c2)ccc1C(=O)O,32.6
11,CCCCCCCCS(=O)(=O)Nc1cc(-c2ccc(O)cc2)ccc1C(=O)O,64.8
12,CCCCCCCCS(=O)(=O)Nc1ccc(-c2cccc(Cl)c2)cc1C(=O)O,8.9
13,CCCCCCCCS(=O)(=O)Nc1ccc(-c2ccc(Cl)cc2)cc1C(=O)O,9.2
14,CCCCCCCCS(=O)(=O)Nc1ccc(-c2ccc(CCCC)cc2)cc1C(=O)O,9
15,CCCCCCCCS(=O)(=O)Nc1ccc(-c2ccccc2-c2ccccc2)cc1C(=O)O,10.1
16,CCCCCCCCS(=O)(=O)Nc1ccc(-c2ccc(-c3ccccc3)cc2)cc1C(=O)O,29.1
17,CCCCCCCCS(=O)(=O)Nc1ccc(-c2ccccc2OC)cc1C(=O)O,27.6
18,CCCCCCCCS(=O)(=O)Nc1ccc(-c2ccc(OC)cc2)cc1C(=O)O,19.5

row,Structure (SMILES),IC50 [µM]
1,CCCCCCCCS(=O)(=O)Nc1ccc(-c2ccccc2F)cc1C(=O)O,34.6
2,CCCCCCCCS(=O)(=O)Nc1ccc(-c2cccc(F)c2)cc1C(=O)O,37.6
3,CCCCCCCCS(=O)(=O)Nc1ccc(-c2ccccc2O)cc1C(=O)O,61.7
4,CCCCCCCCS(=O)(=O)Nc1ccc(-c2ccc(O)cc2)cc1C(=O)O,47.3
5,CCCCCCCCS(=O)(=O)Nc1cc(C(=O)c2ccc(CCCC)cc2)ccc1C(=O)O,15.8
6,CCCCCCCCS(=O)(=O)Nc1cc(C(=O)c2ccc(-c3ccccc3)cc2)ccc1C(=O)O,8.5
7,CCCCCCCCS(=O)(=O)Nc1cc(/C=C/c2ccccc2)ccc1C(=O)O,38
8,CCCCCCCCS(=O)(=O)Nc1cc(/C=C/c2ccc(OC)cc2)ccc1C(=O)O,38.7
9,CCCCCCCCS(=O)(=O)Nc1cc(CCc2ccccc2)ccc1C(=O)O,37.5
10,CCCCCCCCS(=O)(=O)Nc1cc(CCc2ccc(OC)cc2)ccc1C(=O)O,43
11,CCCCCCCCS(=O)(=O)Nc1ccc(C(=O)c2ccc(CCCC)cc2)cc1C(=O)O,31.7
12,CCCCCCCCS(=O)(=O)Nc1ccc(C(=O)c2ccc(-c3ccccc3)cc2)cc1C(=O)O,13
13,CCCCCCCCS(=O)(=O)Nc1ccc(C(=O)c2ccccc2OC)cc1C(=O)O,59.2
14,CCCCCCCCS(=O)(=O)Nc1ccc(C(=O)c2ccc(OC)cc2)cc1C(=O)O,44.3
15,CCCCCCCCS(=O)(=O)Nc1ccc(/C=C/c2ccccc2)cc1C(=O)O,16.3
16,CCCCCCCCS(=O)(=O)Nc1ccc(/C=C/c2ccc(OC)cc2)cc1C(=O)O,37.1
17,CCCCCCCCS(=O)(=O)Nc1ccc(CCc2ccccc2)cc1C(=O)O,37.5
18,CCCCCCCCS(=O)(=O)Nc1ccc(CCc2ccc(OC)cc2)cc1C(=O)O,26.3
